30 molecules from ChEMBL document CHEMBL2150978, “Phosphorodiamidates as a promising new phosphate prodrug motif for antiviral drug discovery: application to anti-HCV agents” (J Med Chem, 2011) can be followed below.

Some results are limits rather than exact numbers.

One series concerns Hepatitis C virus. Nature of the series: Antiviral activity against Hepatitis C virus subtype 1b Con1 infected in human Huh7 cells assessed as inhibition of HCV replicon-encoded Renilla luciferase reporter activity after 72 hrs by HCV replicon assay. Type of series: functional, organism-based, Hepacivirus hominis. To be noted: Con1, Huh-7, 72 h. In a few lines: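 Huh7 cells stably carrying a bicistronic subgenomic genotype 1b (Con1) replicon with Renilla luciferase reporter, seeded at 2 × 10⁴ cells/well the day before. Four-fold serial dilutions in growth medium, no-drug controls on each plate; 3 days at 37 °C, 5% CO₂. Luciferase reagent 20 min, then luminescence (RLU) read; EC₅₀ derived.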
Background: Replicon systems follow genome replication, usually without infectious particles.

A short description of series [1]: Cytotoxicity against human HuH7 cells after 3 days. The format is cell-based, Huh-7. In a few lines:
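Huh7 replicon cells seeded at 2 × 10⁴ per well one day before dosing. Four-fold serial dilutions in growth medium, no-drug controls on each plate. Incubated 3 days at 37 °C, 5% CO₂. Viability read by CellTiter-Glo luminescence after 20 min with reagent.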

As a reminder, the EC50 is the concentration giving half of the maximal effect. A word on the EC90: it is the point of the concentration-response curve where the effect stands at 90%. As usually defined, the CC50 is the concentration that lowers cell viability or growth by half. Read a high CC50 as lower toxicity to the cells. Consider `COc1nc(N)nc2c1ncn2[C@@H]1O[C@H](COP(=O)(N2CCC[C@H]2C(=O)OCC(C)(C)C)N2CCC[C@H]2C(=O)OCC(C)(C)C)[C@@H](O)[C@@]1(C)O` (mixture of isomers), for which, in the series with Hepatitis C virus, the EC50 turned out to be 0.81 µM and the EC90 worked out at 2 µM. In series [1], the CC50 at 72 h stood at 56 µM.

Take `COc1nc(N)nc2c1ncn2[C@@H]1O[C@H](COP(=O)(N[C@H](C(=O)OC2CCCCC2)C(C)C)N[C@H](C(=O)OC2CCCCC2)C(C)C)[C@@H](O)[C@@]1(C)O` (mixture of isomers): in the series on Hepatitis C virus, the EC50 is 2.5 µM and the EC90 came to 10 µM. In series [1], this molecule returned a CC50 at 72 h of 20 µM.

Consider `COc1nc(N)nc2c1ncn2[C@@H]1O[C@H](COP(=O)(N[C@H](C(=O)OCC(C)(C)C)C(C)C)N[C@H](C(=O)OCC(C)(C)C)C(C)C)[C@@H](O)[C@@]1(C)O` (mixture of isomers), for which, in the series with Hepatitis C virus, the EC50 turned out to be 0.72 µM and the EC90 came to 2.5 µM. This molecule gave a CC50 at 72 h in series [1] of 32 µM.

For the molecule `COC(=O)[C@H](Cc1ccc(OC(C)(C)C)cc1)NP(=O)(N[C@@H](Cc1ccc(OC(C)(C)C)cc1)C(=O)OC)OC[C@H]1O[C@@H](n2cnc3c(OC)nc(N)nc32)[C@](C)(O)[C@@H]1O` (mixture of isomers), in the series on Hepatitis C virus, the EC50 was determined as 0.11 µM and the EC90 is 0.5 µM. This molecule also came in with a CC50 at 72 h in series [1] of 89 µM.

Take `COc1nc(N)nc2c1ncn2[C@@H]1O[C@H](COP(=O)(N[C@H](C(=O)OC2CCCCC2)c2ccccc2)N[C@H](C(=O)OC2CCCCC2)c2ccccc2)[C@@H](O)[C@@]1(C)O` (mixture of isomers): in the series with Hepatitis C virus, the EC50 worked out at 0.32 µM and the concentration for an effect of 90% (EC90) was 1.8 µM. This molecule also registered a CC50 at 72 h in series [1] of 18 µM.

Consider `COc1nc(N)nc2c1ncn2[C@@H]1O[C@H](COP(=O)(N[C@H](C(=O)OCC(C)(C)C)c2ccccc2)N[C@H](C(=O)OCC(C)(C)C)c2ccccc2)[C@@H](O)[C@@]1(C)O` (mixture of isomers), for which, in the series with Hepatitis C virus, the EC50 was 0.27 µM and the EC90 stood at 1.5 µM. In addition, the CC50 at 72 h in series [1] was 24 µM.

Take `COc1nc(N)nc2c1ncn2[C@@H]1O[C@H](COP(=O)(N[C@H](C(=O)N[C@@H](C)C(=O)OCC(C)(C)C)C(C)C)N[C@H](C(=O)N[C@@H](C)C(=O)OCC(C)(C)C)C(C)C)[C@@H](O)[C@@]1(C)O` (mixture of isomers): in the series on Hepatitis C virus, the EC50 turned out to be 0.54 µM and the EC90 was determined as 2.4 µM. Besides, the CC50 at 72 h in series [1] was over 100 µM.

Turning to `COc1nc(N)nc2c1ncn2[C@@H]1O[C@H](COP(=O)(NCCC(=O)OCc2ccccc2)NCCC(=O)OCc2ccccc2)[C@@H](O)[C@@]1(C)O` (mixture of isomers), in the series on Hepatitis C virus, the EC50 was found to be 3.8 µM and the EC90 is over 10 µM. The molecule also showed a CC50 at 72 h in series [1] of over 100 µM.

`CCCCNP(=O)(NCCCC)OC[C@H]1O[C@@H](n2cnc3c(OC)nc(N)nc32)[C@](C)(O)[C@@H]1O` (mixture of isomers): in the series with Hepatitis C virus, the EC50 turned out to be 37.8 µM and the EC90 is over 40 µM. The molecule also registered a CC50 at 72 h in series [1] of over 100 µM.

For `COc1nc(N)nc2c1ncn2[C@@H]1O[C@H](COP(=O)(N2CCOCC2)N2CCOCC2)[C@@H](O)[C@@]1(C)O` (mixture of isomers), in the series with Hepatitis C virus, the EC50 was over 100 µM and the EC90 was over 100 µM. In addition, the CC50 at 72 h in series [1] is over 100 µM.

In the case of `COc1nc(N)nc2c1ncn2[C@@H]1O[C@H](COP(=O)(N[C@@H](C)C(=O)OC2CCCCC2)N[C@@H](C)C(=O)OC2CCCC2)[C@@H](O)[C@@]1(C)O` (mixture of isomers), in the series with Hepatitis C virus, the EC50 was found to be 0.04 µM and the EC90 came to 0.16 µM. This molecule also showed a CC50 at 72 h in series [1] of over 100 µM.

With `COc1nc(N)nc2c1ncn2[C@@H]1O[C@H](COP(=O)(N[C@@H](C)C(=O)OCc2ccccc2)N[C@@H](C)C(=O)OCC(C)(C)C)[C@@H](O)[C@@]1(C)O` (mixture of isomers), in the series on Hepatitis C virus, the EC50 is 0.15 µM and the EC90 turned out to be 0.4 µM. This molecule also yielded a CC50 at 72 h in series [1] of over 100 µM.

With `COc1nc(N)nc2c1ncn2[C@@H]1O[C@H](COP(=O)(N[C@@H](C)C(=O)OCC(C)(C)C)N[C@@H](C)C(=O)OC(C)(C)C)[C@@H](O)[C@@]1(C)O` (mixture of isomers), in the series on Hepatitis C virus, the EC50 turned out to be 0.15 µM and the EC90 is 0.57 µM. The molecule also had a CC50 at 72 h in series [1] of over 100 µM.

Consider `COc1nc(N)nc2c1ncn2[C@@H]1O[C@H](COP(=O)(N[C@@H](C)C(=O)OCC(C)(C)C)N[C@@H](C)C(=O)OC2CCCCC2)[C@@H](O)[C@@]1(C)O` (mixture of isomers), for which, in the series on Hepatitis C virus, the EC50 came to 0.04 µM and the EC90 worked out at 0.15 µM. In addition, the CC50 at 72 h in series [1] was over 100 µM.

As to `COC(=O)[C@@H]1CCCN1P(=O)(N[C@@H](C)C(=O)OCC(C)(C)C)OC[C@H]1O[C@@H](n2cnc3c(OC)nc(N)nc32)[C@](C)(O)[C@@H]1O` (mixture of isomers), in the series on Hepatitis C virus, the EC50 was 0.49 µM and the EC90 came to 2.2 µM. In addition, the cytotoxic concentration (CC50) at 72 h in series [1] was over 100 µM.

`COC(=O)[C@@H](NP(=O)(N[C@@H](C)C(=O)OCC(C)(C)C)OC[C@H]1O[C@@H](n2cnc3c(OC)nc(N)nc32)[C@](C)(O)[C@@H]1O)C(C)C` (mixture of isomers): in the series on Hepatitis C virus, the EC50 was determined as 0.17 µM and the EC90 stood at 0.69 µM. In addition, the CC50 at 72 h in series [1] was over 100 µM.

`CCCCNP(=O)(N[C@@H](C)C(=O)OCc1ccccc1)OC[C@H]1O[C@@H](n2cnc3c(OC)nc(N)nc32)[C@](C)(O)[C@@H]1O` (mixture of isomers): in the series with Hepatitis C virus, the EC50 was 0.44 µM and the EC90 stood at 1.68 µM. Besides, the CC50 at 72 h in series [1] was over 100 µM.

With `CCCCNP(=O)(N[C@@H](C)C(=O)OCC(C)(C)C)OC[C@H]1O[C@@H](n2cnc3c(OC)nc(N)nc32)[C@](C)(O)[C@@H]1O` (mixture of isomers), in the series with Hepatitis C virus, the EC50 worked out at 0.41 µM and the EC90 came to 1.5 µM. In series [1], this molecule yielded a CC50 at 72 h of over 100 µM.

Regarding `CCCCCNP(=O)(N[C@@H](C)C(=O)OCC(C)(C)C)OC[C@H]1O[C@@H](n2cnc3c(OC)nc(N)nc32)[C@](C)(O)[C@@H]1O` (mixture of isomers), in the series on Hepatitis C virus, the EC50 came out at 0.11 µM and the EC90 was 0.52 µM. For the same molecule, the CC50 at 72 h in series [1] is over 100 µM.

As to `COc1nc(N)nc2c1ncn2[C@@H]1O[C@H](COP(=O)(NC2CC2)N[C@@H](C)C(=O)OCC(C)(C)C)[C@@H](O)[C@@]1(C)O` (mixture of isomers), in the series with Hepatitis C virus, the EC50 was determined as 0.87 µM and the EC90 is 4.7 µM. The molecule further yielded a CC50 at 72 h in series [1] of over 100 µM.

As for `COc1nc(N)nc2c1ncn2[C@@H]1O[C@H](COP(=O)(NCc2ccccc2)N[C@@H](C)C(=O)OCC(C)(C)C)[C@@H](O)[C@@]1(C)O` (mixture of isomers), in the series with Hepatitis C virus, the EC50 turned out to be 0.43 µM and the EC90 was 1.9 µM. For the same molecule, in series [1], the CC50 at 72 h is over 100 µM.

Turning to `COc1nc(N)nc2c1ncn2[C@@H]1O[C@H](COP(=O)(Nc2ccccc2)N[C@@H](C)C(=O)OCC(C)(C)C)[C@@H](O)[C@@]1(C)O` (mixture of isomers), in the series on Hepatitis C virus, the EC50 came to 0.27 µM and the EC90 was 0.82 µM. For the same molecule, the CC50 at 72 h in series [1] is over 100 µM.

Consider `COc1nc(N)nc2c1ncn2[C@@H]1O[C@H](COP(=O)(Nc2cccc3ccccc23)N[C@@H](C)C(=O)OCC(C)(C)C)[C@@H](O)[C@@]1(C)O` (mixture of isomers), for which, in the series on Hepatitis C virus, the EC50 was 0.13 µM and the EC90 stood at 0.56 µM. In addition, the CC50 at 72 h in series [1] was over 100 µM.

As to `CCN(CC)P(=O)(N[C@@H](C)C(=O)OCC(C)(C)C)OC[C@H]1O[C@@H](n2cnc3c(OC)nc(N)nc32)[C@](C)(O)[C@@H]1O` (mixture of isomers), in the series on Hepatitis C virus, the EC50 was determined as 3.7 µM and the EC90 was over 10 µM. In series [1], the CC50 at 72 h is over 100 µM.

As for `COc1nc(N)nc2c1ncn2[C@@H]1O[C@H](COP(=O)(N[C@@H](C)C(=O)OCC(C)(C)C)N2CCCC2)[C@@H](O)[C@@]1(C)O` (mixture of isomers), in the series on Hepatitis C virus, the EC50 is 0.87 µM and the EC90 turned out to be 4 µM. This molecule returned a CC50 at 72 h in series [1] of over 100 µM.

Regarding `CCOc1nc(N)nc2c1ncn2[C@@H]1O[C@H](COP(=O)(N[C@@H](C)C(=O)OC2CCCCC2)N[C@@H](C)C(=O)OC2CCCCC2)[C@@H](O)[C@@]1(C)O` (mixture of isomers), in the series with Hepatitis C virus, the EC50 was found to be 0.05 µM and the EC90 stood at 0.15 µM. This molecule had a half-maximal cytotoxic concentration (CC50) at 72 h in series [1] of 69 µM.

Turning to `CCOc1nc(N)nc2c1ncn2[C@@H]1O[C@H](COP(=O)(N[C@@H](C)C(=O)OCc2ccccc2)N[C@@H](C)C(=O)OCc2ccccc2)[C@@H](O)[C@@]1(C)O` (mixture of isomers), in the series with Hepatitis C virus, the EC50 was determined as 0.29 µM and the EC90 came to 1 µM. Besides, half-maximal cytotoxicity in series [1] (CC50 at 72 h) was put at 62 µM.

`CCOc1nc(N)nc2c1ncn2[C@@H]1O[C@H](COP(=O)(N[C@@H](C)C(=O)OCC(C)(C)C)N[C@@H](C)C(=O)OCC(C)(C)C)[C@@H](O)[C@@]1(C)O` (mixture of isomers): in the series with Hepatitis C virus, the EC50 was determined as 0.04 µM and the EC90 was 0.11 µM. The same molecule displayed a CC50 at 72 h in series [1] of 72 µM.

For the molecule `C[C@@]1(O)[C@H](O)[C@@H](CO)O[C@H]1n1cnc2c(=O)[nH]c(N)nc21` [2'-B-METHYL-GUANOSINE], in the series with Hepatitis C virus, the EC50 turned out to be 2.2 µM and the EC90 is 8.3 µM. The CC50 at 72 h in series [1] is over 100 µM.

Consider `COc1nc(N)nc2c1ncn2[C@@H]1O[C@H](CO)[C@@H](O)[C@@]1(C)O` [BETA-2'-C-METHYL-6-O-METHYL GUANOSINE], for which, in the series with Hepatitis C virus, the EC50 stood at 4.4 µM and the EC90 was 19.4 µM. The CC50 at 72 h in series [1] is over 100 µM.
